# Results published in ChEMBL document CHEMBL1149490, “SAR of biphenyl carboxamide ligands of the human melanin-concentrating hormone receptor 1 (MCH R1): discovery of antagonist SB-568849” (Bioorg Med Chem Lett, 2006).
# Active and inactive are the calls of the source. No cut-off for these calls is given here.
# Assays:
# [1] = target: T1, Melanin-concentrating hormone receptor 1 (Homo sapiens, UniProt Q99705); assay: Displacement of radiolabeled iodo-MCH from human MCHR1 expressed in HEK293 cells; assay type: cell-based
# T1 sequence (Q99705 whole entry): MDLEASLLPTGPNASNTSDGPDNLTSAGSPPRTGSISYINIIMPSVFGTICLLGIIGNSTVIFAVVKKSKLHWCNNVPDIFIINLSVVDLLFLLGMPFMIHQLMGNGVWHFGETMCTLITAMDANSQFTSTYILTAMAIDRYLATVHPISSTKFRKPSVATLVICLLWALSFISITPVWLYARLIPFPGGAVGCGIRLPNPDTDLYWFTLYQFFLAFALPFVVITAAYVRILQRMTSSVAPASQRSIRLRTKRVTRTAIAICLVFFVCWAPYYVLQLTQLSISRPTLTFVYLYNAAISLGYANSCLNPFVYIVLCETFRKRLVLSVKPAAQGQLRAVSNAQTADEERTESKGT
# [2] = test system: Liver microsomes; assay: Intrinsic clearance in rat liver microsome; assay type: ADME
# How it was run: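 Rat liver microsomes at 0.5 mg/mL protein, starting compound 0.5 µM. Compound loss followed as a concentration-time profile. First-order rate constant K taken from the profile; CLi = K·V, scaled and given in mL/min/g liver.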
# [3] = AUC in Sprague-Dawley rat; assay type: ADME, organism-based; conditions: plasma
# How it was run: (§1)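 Cannulated Sprague-Dawley rats (n ≥ 3), crossover over two study days: iv infusion of buffered compound at 10 mL/kg/h, target 1.0 mg pfb/kg, blood sampled up to 24 h. After ≥2 days recovery, oral gavage of a suspension in aq methylcellulose (1.5 mg pfb/mL, 2 mL/kg), target 3 mg pfb/kg, blood sampled pre-dose and up to 27 h.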
# [4] = Oral bioavailability in Sprague-Dawley rat; assay type: ADME, organism-based; conditions: in vivo; how it was run: as §1
# [5] = Ratio of drug level in brain against blood in rat 0.3 mg/kg/hr, iv; assay type: ADME, organism-based; design: route intravenous; conditions: read-out: BBR
# How it was run: (§2)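 Rats given compound dissolved in 2% (v/v) DMSO in 5% (w/v) aqueous dextrose by constant iv infusion over 12 h, target 0.3 mg free base/kg/h, for steady-state brain:blood measurement. Blood clearance is the initial elimination rate from blood per unit body mass after this iv dosing.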
# [6] = target: Melanin-concentrating hormone receptor (Homo sapiens) (UniProt Q969V1+Q99705); assay: Antagonizing effect on MCH-stimulated CRF release in rat hypothalamus; assay type: functional, tissue-based; conditions: target entry is the homologue from another species
# Sequence of Melanin-concentrating hormone receptor (Homo sapiens) (Q969V1 whole entry, looked up): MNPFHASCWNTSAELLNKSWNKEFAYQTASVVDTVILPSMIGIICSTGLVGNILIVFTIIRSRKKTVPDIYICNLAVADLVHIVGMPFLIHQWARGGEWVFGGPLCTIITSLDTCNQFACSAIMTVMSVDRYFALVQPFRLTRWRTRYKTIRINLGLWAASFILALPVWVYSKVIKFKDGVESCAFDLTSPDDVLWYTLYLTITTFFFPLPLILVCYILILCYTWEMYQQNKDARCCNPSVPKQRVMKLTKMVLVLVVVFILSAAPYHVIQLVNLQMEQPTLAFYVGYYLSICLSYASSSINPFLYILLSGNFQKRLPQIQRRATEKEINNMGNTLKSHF
# Sequence of Melanin-concentrating hormone receptor (Homo sapiens) (Q99705 whole entry, looked up): as the sequence (Q99705 whole entry) above
# [7] = Clearance in rat at 0.3 mg/kg/hr, iv; assay type: ADME, organism-based; design: route intravenous; conditions: in vivo; how it was run: as §2
# [8] = Solubility of the compound; assay type: physicochemical
# [9] = target: T2, 5-hydroxytryptamine receptor 2C (Homo sapiens, UniProt P28335); assay: Binding affinity to 5HT2C receptor
# T2 sequence (P28335 whole entry): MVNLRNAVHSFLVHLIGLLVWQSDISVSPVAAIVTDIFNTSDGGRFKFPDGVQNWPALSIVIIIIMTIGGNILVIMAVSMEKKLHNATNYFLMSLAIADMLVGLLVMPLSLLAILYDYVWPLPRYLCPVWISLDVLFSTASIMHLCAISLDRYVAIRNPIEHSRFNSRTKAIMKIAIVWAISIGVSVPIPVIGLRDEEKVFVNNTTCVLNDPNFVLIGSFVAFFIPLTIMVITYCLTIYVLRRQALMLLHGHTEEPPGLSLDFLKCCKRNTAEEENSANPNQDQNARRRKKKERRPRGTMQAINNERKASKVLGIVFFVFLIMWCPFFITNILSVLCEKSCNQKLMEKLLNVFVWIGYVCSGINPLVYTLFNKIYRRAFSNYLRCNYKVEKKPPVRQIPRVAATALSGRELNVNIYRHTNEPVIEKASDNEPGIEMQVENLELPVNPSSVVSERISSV
# [10] = target: T1, Melanin-concentrating hormone receptor 1; assay: Antagonist activity at human MCHR1 expressed in HEK293 cells assessed as inhibition of MCH-stimulated calcium mobilization; assay type: functional, cell-based
# How it was run: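 Stably transfected HEK293 cells re-seeded on poly-D-lysine and grown 24 h, loaded with fluorescent indicator in assay buffer plus probenecid, washed, then exposed to compound for 30 min. FLIPR readings taken before and after an EC80 concentration of MCH. Apparent pKb fitted to the MCH response with a 4-parameter logistic equation.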
# [11] = Solubility in water; assay type: physicochemical
# [12] = Solubility in artificial cerebrospinal fluid; assay type: physicochemical
SMILES,Ki [1] [nM],also measured
COc1cc(NC(=O)c2ccc(Oc3ccccc3)cc2)ccc1OCCN(C(C)C)C(C)C,200,–
COc1cc(NC(=O)c2cccc(C(=O)c3ccccc3)c2)ccc1OCCN(C(C)C)C(C)C,> 10000,–
CCN(CC)CCOc1ccc(N(CC)C(=O)c2ccc(-c3ccccc3)cc2)cc1OC,251,–
COc1cc(NC(=O)c2ccccc2)ccc1OCCN(C(C)C)C(C)C,> 10000,–
COc1cc(NC(=O)c2ccc(C(C)(C)C)cc2)ccc1OCCN(C(C)C)C(C)C,> 10000,–
CCN(CC)CCOc1ccc(NC(=O)c2ccc(-c3ccccc3)cc2)cc1C(C)O (stereo not given),251,–
COc1cc(NS(=O)(=O)c2ccc(-c3ccccc3)cc2)ccc1OCCN1CCCC1,> 10000,–
COc1cc(NC(=O)c2ccc(Br)cc2)ccc1OCCN(C(C)C)C(C)C,> 6310,–
COc1cc(N(C)C(=O)c2cccc(Oc3ccccc3)c2)ccc1OCCN(C(C)C)C(C)C,398,–
COc1cc(NC(=O)c2cccc(Cc3ccccc3)c2)ccc1OCCN(C(C)C)C(C)C,158,–
COc1cc(NC(=O)c2cccc(-c3ccccc3)c2)ccc1OCCN(C(C)C)C(C)C,5010,–
COc1cc(NC(=O)c2ccc(-c3ccccc3)cc2C)ccc1OCCN(C(C)C)C(C)C,126,–
COc1cc(N(C)S(=O)(=O)c2ccc(-c3ccccc3)cc2)ccc1OCCN(C(C)C)C(C)C,> 10000,–
COc1cc(NC(=O)c2ccc(-c3cccc(C(F)(F)F)c3)cc2)ccc1OCCN(C(C)C)C(C)C,251,–
COc1cc(NC(=O)c2ccc(-c3ccccc3)c(C)c2)ccc1OCCN(C(C)C)C(C)C,158,–
COc1cc(N(C)C(=O)c2ccc(C3CCCCC3)cc2)ccc1OCCN(C(C)C)C(C)C,100,–
CC(C)N(CCOc1ccc(NC(=O)c2ccc(-c3ccccc3)cc2)cc1F)C(C)C,398,–
COc1cc(NC(=O)c2cccc(Oc3ccccc3)c2)ccc1OCCN(C(C)C)C(C)C,79.4,–

# The next lines start with results.
Ki [1] [nM],SMILES,also measured
31.6,CCN(CC)CCOc1ccc(NC(=O)c2ccc(-c3ccccc3)cc2)cc1OC,CL [2]: 4 mL/min/g
20,CCN(CC)CCOc1ccc(N(C)C(=O)c2ccc(-c3ccc(C(F)(F)F)cc3)cc2)cc1OC,AUC [3]: 2.37 µM·h; bioavailability [4]: 30%; Kp [5]: 1; CL [2]: 4 mL/min/g; Activity [6]: Active; clearance [7]: 16 mL/min/kg
31.6,COc1cc(NC(=O)c2ccc(-c3ccccc3)cc2)ccc1OCCN(C(C)C)C(C)C,solubility [8]: 4 µg/mL; Ki [9]: 158 nM; Kp [5]: 2.7; pKb [10]: 7.5; CL [2]: 9 mL/min/g; clearance [7]: 67 mL/min/kg
79.4,COc1cc(NC(=O)c2ccc(-c3ccc(C(F)(F)F)cc3)cc2)ccc1OCCN(C(C)C)C(C)C,–
39.8,COc1cc(NC(=O)c2ccc(-c3ccccc3C)cc2)ccc1OCCN(C(C)C)C(C)C,–
79.4,COc1cc(N(C)C(=O)c2ccc(Cc3ccccc3)cc2)ccc1OCCN(C(C)C)C(C)C,–
50.1,CCc1cc(NC(=O)c2ccc(-c3ccccc3)cc2)ccc1OCCN(CC)CC,–
15.8,COc1cc(N(C)C(=O)c2ccc(-c3ccccc3)cc2)ccc1OCCN(C(C)C)C(C)C,solubility [11]: > 500 µg/mL; CL [2]: 19 mL/min/g; solubility [12]: > 500 µg/mL
39.8,COc1cc(NC(=O)c2ccc(-c3ccccc3)cc2)ccc1OCCN1CCCCC1,–
20,COc1cc(N(C)C(=O)c2ccc(-c3ccccc3)cc2)ccc1OCCN1CCCC1,Kp [5]: 0.1; CL [2]: 2 mL/min/g; clearance [7]: 57 mL/min/kg
25.1,Cc1cc(OCCN(C(C)C)C(C)C)ccc1NC(=O)c1ccc(-c2ccccc2)cc1,–
50.1,COc1cc(NC(=O)c2ccc(-c3ccccc3)cc2)ccc1OCCN(C)C,–
31.6,COc1cc(NC(=O)c2ccc(-c3ccccc3)cc2)ccc1OCCN1CCCC1,CL [2]: 2 mL/min/g
20,CCN(CC)CCOc1ccc(N(C)C(=O)c2ccc(-c3ccccc3)cc2)cc1OC,Kp [5]: 0.1; CL [2]: 5 mL/min/g; clearance [7]: 51 mL/min/kg
63.1,Cc1cc(NC(=O)c2ccc(-c3ccccc3)cc2)ccc1OCCN(C(C)C)C(C)C,–
50.1,COc1cc(NC(=O)c2ccc(-c3ccccc3)cc2)ccc1OCCN(C)Cc1ccccc1,–
31.6,CCN(CC)CCOc1ccc(NC(=O)c2ccc(-c3ccccc3)cc2)cc1C(C)=O,–
63.1,CC(C)N(CCOc1ccc(NC(=O)c2ccc(-c3ccccc3)cc2)cc1)C(C)C,–
25.1,COc1cc(NC(=O)c2ccc(C3CCCCC3)cc2)ccc1OCCN(C(C)C)C(C)C,–
